Data on 14 compounds can be found in ChEMBL document CHEMBL5226322, “Harnessing the Role of HDAC6 in Idiopathic Pulmonary Fibrosis: Design, Synthesis, Structural Analysis, and Biological Evaluation of Potent Inhibitors” (J Med Chem, 2021).

Active and inactive are the calls of the source. The rule behind the calls is not given here.

For data set [1], the target named is T1, Histone deacetylase 1 (Homo sapiens, UniProt Q13547). In words: Inhibition of human recombinant HDAC1 using ZMAL (Z-(Ac)Lys-AMC) as fluorogenic substrate incubated for 120 mins by microplate reader assay.
T1 sequence (Q13547 whole entry): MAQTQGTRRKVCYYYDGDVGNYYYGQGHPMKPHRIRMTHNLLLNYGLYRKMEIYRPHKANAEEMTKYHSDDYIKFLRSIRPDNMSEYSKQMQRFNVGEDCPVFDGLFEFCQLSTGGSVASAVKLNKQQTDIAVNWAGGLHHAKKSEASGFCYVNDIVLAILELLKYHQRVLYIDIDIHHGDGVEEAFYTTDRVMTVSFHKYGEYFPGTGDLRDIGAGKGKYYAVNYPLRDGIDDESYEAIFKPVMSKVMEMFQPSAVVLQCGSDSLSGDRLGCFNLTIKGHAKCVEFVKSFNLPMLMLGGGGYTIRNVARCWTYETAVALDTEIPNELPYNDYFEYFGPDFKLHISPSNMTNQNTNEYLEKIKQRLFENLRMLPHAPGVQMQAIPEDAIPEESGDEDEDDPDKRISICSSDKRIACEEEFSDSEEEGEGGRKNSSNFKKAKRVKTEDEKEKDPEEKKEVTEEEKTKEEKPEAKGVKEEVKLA
Data set [2] deals with T2, Protein deacetylase HDAC6 (Homo sapiens, UniProt Q9UBN7).
T2 sequence (Q9UBN7 whole entry): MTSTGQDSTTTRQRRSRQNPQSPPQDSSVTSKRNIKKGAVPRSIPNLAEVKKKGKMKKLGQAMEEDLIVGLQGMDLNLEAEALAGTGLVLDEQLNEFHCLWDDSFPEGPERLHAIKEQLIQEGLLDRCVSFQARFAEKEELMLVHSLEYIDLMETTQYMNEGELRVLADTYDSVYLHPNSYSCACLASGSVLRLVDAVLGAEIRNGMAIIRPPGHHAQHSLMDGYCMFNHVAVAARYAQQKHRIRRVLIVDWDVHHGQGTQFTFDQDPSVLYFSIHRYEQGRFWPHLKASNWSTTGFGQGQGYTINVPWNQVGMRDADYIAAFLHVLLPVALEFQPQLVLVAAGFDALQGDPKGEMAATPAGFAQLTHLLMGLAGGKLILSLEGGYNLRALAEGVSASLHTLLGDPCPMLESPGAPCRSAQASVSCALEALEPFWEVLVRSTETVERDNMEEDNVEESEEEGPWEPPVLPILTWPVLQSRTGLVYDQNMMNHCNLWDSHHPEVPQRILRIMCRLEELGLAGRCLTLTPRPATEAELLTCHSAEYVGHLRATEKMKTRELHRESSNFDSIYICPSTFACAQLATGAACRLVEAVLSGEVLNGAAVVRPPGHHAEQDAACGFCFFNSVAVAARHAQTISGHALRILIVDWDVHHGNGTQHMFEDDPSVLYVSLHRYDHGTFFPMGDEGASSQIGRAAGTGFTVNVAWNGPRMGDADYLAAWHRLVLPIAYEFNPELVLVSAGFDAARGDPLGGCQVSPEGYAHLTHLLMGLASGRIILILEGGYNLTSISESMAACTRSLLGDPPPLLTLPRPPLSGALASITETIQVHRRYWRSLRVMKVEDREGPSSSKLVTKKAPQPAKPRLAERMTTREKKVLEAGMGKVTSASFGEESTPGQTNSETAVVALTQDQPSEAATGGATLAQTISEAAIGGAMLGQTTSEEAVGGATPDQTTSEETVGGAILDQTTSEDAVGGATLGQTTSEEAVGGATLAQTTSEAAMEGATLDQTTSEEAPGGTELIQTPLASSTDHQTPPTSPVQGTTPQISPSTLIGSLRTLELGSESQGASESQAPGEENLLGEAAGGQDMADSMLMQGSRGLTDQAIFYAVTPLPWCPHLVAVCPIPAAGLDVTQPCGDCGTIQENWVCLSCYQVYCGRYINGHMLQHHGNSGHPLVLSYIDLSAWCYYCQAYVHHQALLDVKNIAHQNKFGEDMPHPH
In words: Inhibition of human recombinant HDAC6 using ZMAL (Z-(Ac)Lys-AMC) as fluorogenic substrate incubated for 120 mins by microplate reader assay.

Data set [3] relates to NIH3T3. In words: Cytotoxicity in mouse NIH3T3 cells assessed as reduction in cell viability at 20 uM incubated for 24 hrs by neutral red uptake method based UV/visible spectrophotometer analysis. The format is toxicity. The following applies: nih3t3, 24 h. In short, it runs like this: (§1)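 NIH3T3 mouse fibroblasts grown in DMEM with 10% FCS, L-glutamine/pen-strep and non-essential amino acids (37 °C, 5% CO2). Exposed 24 h to compound diluted from a DMSO stock into medium. Viability measured by Neutral Red uptake: 3 h in NR medium, then acetic acid/ethanol desorb, absorbance at 540 nm. Student's t-test, p<0.05.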

Data set [4] relates to NIH3T3. Description: Cytotoxicity in mouse NIH3T3 cells assessed as reduction in cell viability at 7.5 uM incubated for 24 hrs by neutral red uptake method based UV/visible spectrophotometer analysis. Type of data set: toxicity. To be noted: nih3t3, 24 h. In short, it runs like this:
as §1

The subject of data set [5] is NIH3T3. In words: Cytotoxicity in mouse NIH3T3 cells assessed as reduction in cell viability at 5 uM incubated for 24 hrs by neutral red uptake method based UV/visible spectrophotometer analysis. To be noted: nih3t3, 24 h. The format is toxicity. An outline of the steps:
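NIH3T3 fibroblasts grown in DMEM with 10% FCS, L-glutamine/pen-strep and non-essential amino acids at 37 °C, 5% CO2. Monolayers exposed 24 h to compound diluted from a DMSO stock into medium. Neutral Red medium then added for 3 h at 37 °C. Dye extracted with acetic acid/ethanol desorb solution and absorbance read at 540 nm. Student's t-test, p<0.05.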

The test system of data set [6] is NIH3T3. Description: Cytotoxicity in mouse NIH3T3 cells assessed as reduction in cell viability at 2 uM incubated for 24 hrs by neutral red uptake method based UV/visible spectrophotometer analysis. The format is toxicity. The following applies: nih3t3, 24 h. An outline of the steps: as §1
Data set [7] has as its system NIH3T3. Description: Cytotoxicity in mouse NIH3T3 cells assessed as reduction in cell viability at 1 uM incubated for 24 hrs by neutral red uptake method based UV/visible spectrophotometer analysis. Type of data set: toxicity. To be noted: nih3t3, 24 h. An outline of the steps:
as §1

In data set [8] the test system is Airway basal cell. In words: Inhibition of cell proliferation in IPF patient derived human Airway basal cell at 20 to 50 nM incubated for 14 days by MTT assay. Type of data set: functional, cell-based. The following applies: dose 20-50 nM, time 14.0 day. In short, it runs like this:
(§2)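 IPF patient airway basal cell 3D organoid cultures (10⁴ cells in Matrigel, 1:1 BEGM/DMEM) treated 14 days at 1–50 nM, medium changed weekly. Proliferation read by colorimetric MTT on day 14. Mean ± SEM of triplicates, n=3; repeated-measures ANOVA/Friedman test. Reported IC50 is the mean of the count-based and MTT-based IC50s.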
(In general: Tetrazolium dyes change colour on reduction, which living cells bring about.)

The target in data set [9] is T1, Histone deacetylase 1. Description: Inhibition of HDAC1 in human U87 cells assessed as increase in acetylation of histone H3 at 5 uM incubated for 30 hrs by western blot analysis. The format is cell-based. In short, it runs like this: (§3)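 Whole lysates (35 μg) and acid-extracted histones (2 μg) run on SDS-PAGE and blotted for acetylated tubulin or acetyl-histone H3; GAPDH or H4 as loading controls.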

The target of data set [10] is T1, Histone deacetylase 1. Description: Inhibition of HDAC1 in human NB-4 cells assessed as increase in acetylation of histone H3 at 5 uM incubated for 30 hrs by western blot analysis. Type of data set: cell-based. In short, it runs like this: as §3
For a further data set, the species on record is Homo sapiens. Description: Inhibition of broncho-sphere formation in IPF patient derived human lung organoid assessed as inhibition of 3D organoid formation at 0.1 to 50 nM incubated for 14 days by Bright-field microscopy analysis. Type of data set: functional. The following applies: dose 0.1-50 nM, time 14.0 day. An outline of the steps:
(§4)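 Airway basal cells from bronchial brushings of IPF patients, 10⁴ cells in Matrigel on transwell inserts with 1:1 BEGM/DMEM. Treated 14 days (1–50 nM per methods; 0.1–50 nM per legend), medium changed every 7 days.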

A short description of data set [11]: Inhibition of cell proliferation in IPF patient derived human Airway basal cell incubated for 14 days by MTT assay. Type of data set: functional, cell-based. To be noted: 336 h. An outline of the steps: as §2
Data set [12] concerns the target T3, Protein deacetylase HDAC6 (Homo sapiens) (UniProt Q9UBN7).
T3 sequence (whole entry): T2 sequence (Q9UBN7 whole entry)
Description: Inhibition of HDAC6 in human NB-4 cells assessed as increase in acetylation of alpha-tubulin at 5 uM incubated for 30 hrs by western blot analysis. The format is cell-based. An outline of the steps: as §3
Background: A western blot detects proteins with antibodies after separation by electrophoresis.

The target in data set [13] is T3, Protein deacetylase HDAC6 (Homo sapiens). In words: Inhibition of HDAC6 in human U87 cells assessed as increase in acetylation of alpha-tubulin at 5 uM incubated for 30 hrs by western blot analysis. The format is cell-based. An outline of the steps: as §3
Data set [14] can be described thus: Inhibition of spheroid count in IPF patient derived human Airway basal cell incubated for 14 days by Bright-field microscopy analysis. Type of data set: functional, cell-based. In short, it runs like this: as §4
The test system of data set [15] is Airway basal cell. Description: Inhibition of spheroid count in IPF patient derived human Airway basal cell assessed as reduction in sphere count at 20 to 50 nM incubated for 14 days by Bright-field microscopy analysis. The format is functional, cell-based. To be noted: dose 20-50 nM, time 14.0 day. An outline of the steps:
as §4

The target of data set [16] is T3, Protein deacetylase HDAC6 (Homo sapiens). In words: Inhibition of HDAC6 in human U2OS cells assessed as increase in acetylation of alpha-tubulin at 5 uM incubated for 30 hrs by western blot analysis. The format is cell-based. An outline of the steps:
as §3

The next data set deals with T4, Histone deacetylase 8 (Homo sapiens, UniProt Q9BY41).
T4 sequence (Q9BY41 whole entry): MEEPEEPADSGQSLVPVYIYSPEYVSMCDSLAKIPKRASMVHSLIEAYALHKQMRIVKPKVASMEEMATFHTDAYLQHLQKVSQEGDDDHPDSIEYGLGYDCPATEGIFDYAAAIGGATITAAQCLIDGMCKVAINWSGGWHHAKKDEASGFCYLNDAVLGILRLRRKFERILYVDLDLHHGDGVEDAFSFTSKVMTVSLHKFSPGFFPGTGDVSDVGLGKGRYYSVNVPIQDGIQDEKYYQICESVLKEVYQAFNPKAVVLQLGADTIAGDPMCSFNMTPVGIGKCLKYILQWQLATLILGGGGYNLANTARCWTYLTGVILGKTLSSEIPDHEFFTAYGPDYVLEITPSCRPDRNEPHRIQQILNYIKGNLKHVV
Description: Inhibition of human recombinant HDAC8 using FLUOR DE LYS fluorometric substrate pre-incubated for 15 mins and followed by substrate addition and measured after 60 mins by microplate reader assay. In short, it runs like this:
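Recombinant human HDAC8 at 0.45 U/reaction with 0.5% DMSO; DMSO-only enzyme served as control. Enzyme preincubated 15 min with compound, then Fluor de Lys substrate added (50 μM final) for 1 h at 30 °C. Quenched with 2 μM TSA in Developer II for a further 1 h at 30 °C. Fluorescence read at ex 370/em 450 nm. IC50 from nonlinear dose-response fit.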

What is called IC50 is the point on the concentration scale where inhibition reaches its midpoint. `CN1CCC2(CC1)c1ccccc1N(Cc1ccc(C(=O)NO)cc1)C2c1cccnc1` (racemic): the results for the IC50 (on Histone deacetylase 1 [1]; in data set [2]) were 7600 nM and 112 nM, respectively.
As to `CN1CCC2(CC1)c1ccccc1N(Cc1ccc(C(=O)NO)cc1)C2c1cccc(Cl)c1` (racemic), the IC50 on Histone deacetylase 1 [1] was 8100 nM; in data set [2], 111 nM.
Taken in the same sequence, the figures for `CN1CCC2(CC1)c1ccccc1N(Cc1ccc(C(=O)NO)cc1)C2c1ccc(Cl)cc1` (racemic) were 3650 nM and 165 nM.
For `CC1(C)c2ccccc2N(Cc2ccc(C(=O)NO)cc2)C1c1ccccc1` (racemic) the same measures were 18700 nM and 166 nM.
Turning to `O=C(CCCCCCC(=O)Nc1ccccc1)NO` [VORINOSTAT], the Activity with NIH3T3 [3] was determined as 7%; in the data set on NIH3T3 [4] it was 22%; in the data set with NIH3T3 [5], 31%; with NIH3T3 [6] it was 62%; in the data set on NIH3T3 [7], 83%.
Regarding `CN1CCC2(CC1)c1ccccc1N(Cc1ccc(C(=O)NO)cc1)C2c1ccccc1` (racemic), the inhibition result (in the data set with Airway basal cell [8]; in [12]; in data set [13]; with Airway basal cell [15]) was “Active” throughout. Besides, the inhibition entry at Histone deacetylase 1 [9] and on Histone deacetylase 1 [10] was “inactive” throughout. In addition, the inhibition entry in the data set filed under Homo sapiens was “Dose-Dependent Effect”. Besides, the IC50 in [11] turned out to be 0.154 nM; on Histone deacetylase 1 [1], 4290 nM; in [14] it was 2.55 nM; in data set [2], 73.2 nM.
Take `CC1(C)c2ccccc2N(Cc2ccc(C(=O)NO)cc2)C1c1ccncc1` (racemic): the inhibition result (in the data set with Airway basal cell [8]; in [12]; in data set [13]; in data set [16]; with Airway basal cell [15]) was “Active” throughout. Besides, the inhibition entry at Histone deacetylase 1 [9] and at Histone deacetylase 1 [10] was “inactive” throughout. The inhibition result in the data set listed under Homo sapiens was “Dose-Dependent Effect”. Moreover, the IC50 in [11] stood at 4.97 nM; on Histone deacetylase 1 [1], 10800 nM; on Histone deacetylase 8 it was 4640 nM; in data set [14], 4.35 nM; in [2], 61.1 nM.
`CC(C)(C)OC(=O)N1CCC2(CC1)c1ccccc1N(Cc1ccc(C(=O)NO)cc1)C2c1cccnc1` (racemic): the IC50 at Histone deacetylase 1 [1] was determined as 8100 nM; in data set [2] it was 152 nM.
For `CC1(C)c2ccccc2N(Cc2ccc(C(=O)NO)cc2)[C@@H]1c1cccnc1` the same measures were 3380 nM and 71.3 nM.
For `CC1(C)c2ccccc2N(Cc2ccc(C(=O)NO)cc2)[C@H]1c1cccnc1` the same measures were 16200 nM and 90.6 nM.
Taken in the same sequence, the figures for `CC1(C)c2ccccc2N(Cc2ccc(OCCCC(=O)NO)cc2)C1c1cccnc1` (racemic) were 1630 nM and 616 nM.
With `CC1(C)c2ccccc2N(Cc2ccc(C(=O)NO)s2)C1c1cccnc1` (racemic), the figures for the IC50 (at Histone deacetylase 1 [1]; in [2]) were 6320 nM and 811 nM, respectively.
As to `CN1CCC2(CC1)c1ccccc1N(Cc1ccc(C(=O)NO)cc1)C2c1ccc(F)cc1` (racemic), the inhibition entry on Histone deacetylase 1 [9] and at Histone deacetylase 1 [10] was “inactive” each time. Moreover, the inhibition entry in data set [12] and in [13] was “Active” in each case. Besides, the results for the IC50 (on Histone deacetylase 1 [1]; in [2]) were 6160 nM and 142 nM, respectively.
Regarding `COc1ccc2c(c1)C(C)(C)C(c1cccnc1)N2Cc1ccc(C(=O)NO)cc1` (racemic), the IC50 at Histone deacetylase 1 [1] amounted to 5320 nM; in data set [2], 67.2 nM.
